Data set [1] concerns Leishmania donovani. Kind of data set: Antileishmanial activity against Leishmania donovani axenic amastigotes. It is filed as functional, organism-based.
Data set [2] has as its system Leishmania donovani. Kind of data set: Antileishmanial activity against intracellular Leishmania donovani LV82 amastigotes. It is filed as functional, organism-based. The essentials: (§1)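 CD-1 mouse peritoneal macrophages, 5 × 10^4 cells/well in RPMI 1640 + 10% heat-inactivated FBS, adhered overnight. Infected overnight with stationary-phase LV82 promastigotes (5:1 parasite:macrophage), 37°C, 5% CO2. Medium then replaced with compound or vehicle for 72 h at 37°C. Methanol-fixed, Giemsa-stained; % infected macrophages counted at ×1,000. IC50 by four-parameter logistic nonlinear regression.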

Data set [3] concerns Leishmania amazonensis. Kind of data set: Antileishmanial activity against intracellular Leishmania amazonensis amastigotes. It is filed as functional, organism-based.
Data set [4] concerns Leishmania major. The data set can be described thus: Antileishmanial activity against intracellular Leishmania major amastigotes. The data set is classed as functional, organism-based.
In data set [5] the test system is Leishmania donovani. Kind of data set: Antileishmanial activity against intracellular Leishmania donovani LV82 amastigotes infected in CD-1 mouse peritoneal macrophage. The data set is classed as functional, organism-based. The essentials:
as §1

Data set [6] in a line: Induction of mutagenicity in Salmonella serovar Typhimurium TA 100 assessed as number of revertant colonies at 5 ug by Ames assay. The conditions noted are these: in vivo. The data set is classed as toxicity, Salmonella enterica subsp. enterica serovar Typhimurium. The essentials:
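Plate incorporation method with TA100, with and without Aroclor 1254-induced rat liver S9 (10% vol/vol). Compound dissolved in sterile water, serially diluted; plates scored for revertant count and background lawn versus controls. Mutagen if mean revertants at least 2-fold over mean solvent control. Positive controls: 2-nitrofluorene and sodium azide without S9, 2-aminoanthracene with S9; water and DMSO vehicles.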
For orientation: In the Ames test, an excess of revertant colonies over the control signals mutagenicity.

The nature of data set [7]: Induction of mutagenicity in Salmonella serovar Typhimurium TA 100 assessed as number of revertant colonies at 2 ug by Ames assay in presence of Aroclor 1254-induced rat liver S9 metabolic activation system. It is filed as toxicity, subcellular, Salmonella enterica subsp. enterica serovar Typhimurium. The essentials:
(§2)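 Ames plate incorporation with S. Typhimurium TA98 and TA100, with or without Aroclor 1254-induced rat liver S9 (10% vol/vol). Compound was dissolved in sterile water and serially diluted to 1–500 μg/plate. Positive controls were 2-nitrofluorene and sodium azide without S9, and 2-aminoanthracene with S9; sterile water and DMSO served as vehicles. Revertant colonies and background lawn were scored. A mutagen was defined as a mean revertant count at least 2-fold over solvent control. Single experiment.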

A short description of data set [8]: Induction of mutagenicity in Salmonella serovar Typhimurium TA 98 assessed as number of revertant colonies at 2 ug by Ames assay in presence of Aroclor 1254-induced rat liver S9 metabolic activation system. It is filed as toxicity, subcellular, Salmonella enterica subsp. enterica serovar Typhimurium. The gist of the method: as §2
Data set [9] can be described thus: Induction of mutagenicity in Salmonella serovar Typhimurium TA 98 assessed as number of revertant colonies at 5 ug by Ames assay. The data set is classed as toxicity, Salmonella enterica subsp. enterica serovar Typhimurium. The settings on record: in vivo. The essentials:
as §2

Data set [10] has as its system Leishmania donovani. The data set can be described thus: Antileishmanial activity against Leishmania donovani WR378 infected in golden Syrian hamster assessed as reduction in liver parasitemia at 30 mg/kg/day, po administered for five days. The data set is classed as functional. The settings on record: 120 h. The essentials:
(§3)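 11-day golden hamster VL model adapted from an 8-day method, using L. donovani WR378 metacyclic promastigotes. Dosing was oral, once daily for 5 days. Animals were euthanized on day 11 post-infection. Liver, spleen and femoral bone marrow (flushed with Schneider's medium) were harvested.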

Data set [11] has as its system Leishmania donovani. The data set can be described thus: Antileishmanial activity against Leishmania donovani WR378 infected in golden Syrian hamster assessed as reduction in spleen parasitemia at 30 mg/kg/day, po administered for five days. The data set is classed as functional. The conditions noted are these: 120 h. The essentials: as §3
Data set [12] relates to Leishmania donovani. Kind of data set: Antileishmanial activity against Leishmania donovani WR378 infected in golden Syrian hamster assessed as reduction in bone marrow parasitemia at 30 mg/kg/day, po administered for five days. It is filed as functional. The conditions noted are these: 120 h. The gist of the method: as §3

pIC50: −log10 of the molar value.

A word on the pIC50: it is the IC50 on a negative log10 scale, so that one unit is a factor of ten. A high value points to a low IC50. Usually inhibition in vivo stands for how much of the control response was suppressed.

In the case of `C[C@@H]1[C@H](O)[C@@H](C)/C=C/C=C/C=C/C=C/C=C/C=C/C=C/[C@H](O[C@@H]2O[C@H](C)[C@@H](O)[C@H](N)[C@@H]2O)C[C@@H]2O[C@](O)(C[C@@H](O)C[C@@H](O)[C@H](O)CC[C@@H](O)C[C@@H](O)CC(=O)O[C@H]1C)C[C@H](O)[C@H]2C(=O)O` [AMPHOTERICIN B], the pIC50 in [1] is 7.01; in data set [2] it was 7.18; in data set [3], 6.85; in [4] it was 6.68; in data set [5], 5.09.
For `[N-]=[N+]=[N-].[Na+]` [SODIUM AZIDE], the Activity in data set [6] is on record as 1882.
As to `N=C(N)c1ccc(OCCCCCOc2ccc(C(=N)N)cc2)cc1` [PENTAMIDINE], the pIC50 is < 4.30 in data set [2], 6.08 in data set [3] and 4.85 in data set [5].
Turning to `Nc1ccc2cc3ccccc3cc2c1` [2-AMINOANTHRACENE], the results for the Activity in [7] and in data set [8] were 2563 and 2744, respectively.
On to `O=[N+]([O-])c1ccc2c(c1)Cc1ccccc1-2` [2-NITROFLUORENE], for which the Activity in data set [9] is listed as 1573.
As for `CCCCCCCCCCCCCCCCOP(=O)([O-])OCC[N+](C)(C)C` [MILTEFOSINE], the pIC50 is 5.07 in data set [1], 5.57 in data set [2], 4.60 in data set [4] and 4.62 in [5]. For the same compound, the inhibition in vivo at 30 mg/kg/day was determined as 88% in [10], 79% in [11] and 91% in data set [12].
In the case of `NC[C@@H]1O[C@H](O[C@H]2[C@@H](O)[C@H](O[C@@H]3[C@@H](O)[C@H](N)C[C@H](N)[C@H]3O[C@H]3O[C@H](CO)[C@@H](O)[C@H](O)[C@H]3N)O[C@@H]2CO)[C@H](N)[C@@H](O)[C@@H]1O` [PAROMOMYCIN], the pIC50 is < 4.30 in data set [1]; < 4.30 in [2]; 4.72 in [3]; 4.60 in [4]; < 4.00 in data set [5].

Values taken from ChEMBL document CHEMBL1275590, “Novel arylimidamides for treatment of visceral leishmaniasis” (Antimicrob Agents Chemother, 2010).
